Test results as given in ChEMBL document CHEMBL4428071 (J Med Chem, 2016).
The source made the active and inactive calls. The rule behind the calls is not given here.

Legend:
[1] = biological target: T1, Mast/stem cell growth factor receptor Kit (Homo sapiens, UniProt P10721); assay: Inhibition of TEL-fused cKIT (unknown origin) expressed in mouse BA/F3 cells assessed as cell growth inhibition after 72 hrs by cell titer-glo assay; type: cell-based
[2] = test system: Mast/stem cell growth factor receptor Kit (Homo sapiens), P10721 [T670I]; assay: Inhibition of TEL-fused cKIT T670I mutant (unknown origin) expressed in mouse BA/F3 cells assessed as cell growth inhibition after 72 hrs by cell titer-glo assay; type: cell-based
Mast/stem cell growth factor receptor Kit (Homo sapiens), P10721 [T670I], sequence (P10721 whole entry T670I, the tested form may be a part): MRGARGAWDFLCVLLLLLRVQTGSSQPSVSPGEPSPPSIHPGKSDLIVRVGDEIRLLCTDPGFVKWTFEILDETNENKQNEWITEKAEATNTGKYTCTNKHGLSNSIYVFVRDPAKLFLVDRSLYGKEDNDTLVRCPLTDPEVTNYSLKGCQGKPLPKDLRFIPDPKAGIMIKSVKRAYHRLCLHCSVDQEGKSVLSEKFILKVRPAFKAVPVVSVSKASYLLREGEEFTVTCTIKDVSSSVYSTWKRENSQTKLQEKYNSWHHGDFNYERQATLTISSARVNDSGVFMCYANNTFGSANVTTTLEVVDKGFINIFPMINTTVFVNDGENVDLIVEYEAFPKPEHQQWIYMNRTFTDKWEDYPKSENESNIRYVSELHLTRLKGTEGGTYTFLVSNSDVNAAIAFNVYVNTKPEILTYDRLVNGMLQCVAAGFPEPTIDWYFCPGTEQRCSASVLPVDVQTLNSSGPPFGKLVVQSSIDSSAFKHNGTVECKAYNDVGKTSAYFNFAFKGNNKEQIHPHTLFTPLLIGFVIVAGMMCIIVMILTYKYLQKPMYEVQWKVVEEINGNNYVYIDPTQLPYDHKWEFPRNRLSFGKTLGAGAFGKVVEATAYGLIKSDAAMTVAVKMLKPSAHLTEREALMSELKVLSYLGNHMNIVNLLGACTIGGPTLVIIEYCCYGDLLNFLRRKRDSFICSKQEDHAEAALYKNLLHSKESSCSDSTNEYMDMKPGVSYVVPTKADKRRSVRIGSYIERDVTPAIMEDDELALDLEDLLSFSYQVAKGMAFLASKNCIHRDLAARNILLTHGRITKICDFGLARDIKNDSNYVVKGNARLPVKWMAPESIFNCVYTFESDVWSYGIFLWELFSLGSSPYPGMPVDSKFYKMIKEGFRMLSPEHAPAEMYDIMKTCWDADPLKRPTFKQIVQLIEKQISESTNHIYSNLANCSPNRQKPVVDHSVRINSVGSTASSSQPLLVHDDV
Summary of the method: (§1)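 Cells seeded at 3000 per well and exposed to serial compound dilutions for 72 h. Viability read by CellTiter-Glo luminescence and normalised to DMSO controls; mean of three independent measurements. BaF3 lines kept IL-3-free in RPMI 1640/10% FBS after retroviral transduction and puromycin selection. GIST lines grown in DMEM/10% FBS.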

[3] = Cytotoxicity mouse BA/F3 cells assessed as cell growth inhibition after 72 hrs by cell titer-glo assay; type: cell-based, BaF3; summary of the method: as §1
Homo sapiens = organism: Homo sapiens; assay: Inhibition of TEL-fused cKIT L567P mutant (unknown origin) expressed in mouse BA/F3 cells assessed as cell growth inhibition after 72 hrs by cell titer-glo assay; type: cell-based; summary of the method: as §1
[4] = test system: Mast/stem cell growth factor receptor Kit (Homo sapiens), P10721 [V654A]; assay: Inhibition of TEL-fused cKIT V654A mutant (unknown origin) expressed in mouse BA/F3 cells assessed as cell growth inhibition after 72 hrs by cell titer-glo assay; type: cell-based; summary of the method: as §1
Mast/stem cell growth factor receptor Kit (Homo sapiens), P10721 [V654A], sequence (P10721 whole entry V654A, the tested form may be a part): as the sequence (P10721 whole entry T670I, the tested form may be a part) above, with V654A, I670T counted along it

[5] = test system: Mast/stem cell growth factor receptor Kit (Homo sapiens), P10721 [D816V]; assay: Inhibition of TEL-fused cKIT D816V mutant (unknown origin) expressed in mouse BA/F3 cells assessed as cell growth inhibition after 72 hrs by cell titer-glo assay; type: cell-based; summary of the method: as §1
Mast/stem cell growth factor receptor Kit (Homo sapiens), P10721 [D816V], sequence (P10721 whole entry D816V, the tested form may be a part): as the sequence (P10721 whole entry T670I, the tested form may be a part) above, with I670T, D816V counted along it

[6] = test system: Mast/stem cell growth factor receptor Kit (Homo sapiens), P10721 [V559D,T670I]; assay: Inhibition of TEL-fused cKIT T670I/V559D double mutant (unknown origin) expressed in mouse BA/F3 cells assessed as cell growth inhibition after 72 hrs by cell titer-glo assay; type: cell-based; summary of the method: as §1
Mast/stem cell growth factor receptor Kit (Homo sapiens), P10721 [V559D,T670I], sequence (P10721 whole entry V559D/T670I, the tested form may be a part): as the sequence (P10721 whole entry T670I, the tested form may be a part) above, with V559D counted along it

[7] = test system: Mast/stem cell growth factor receptor Kit (Homo sapiens), P10721 [V559D,V654A]; assay: Inhibition of TEL-fused cKIT V559D/V654A double mutant (unknown origin) expressed in mouse BA/F3 cells assessed as cell growth inhibition after 72 hrs by cell titer-glo assay; type: cell-based; summary of the method: as §1
Mast/stem cell growth factor receptor Kit (Homo sapiens), P10721 [V559D,V654A], sequence (P10721 whole entry V559D/V654A, the tested form may be a part): as the sequence (P10721 whole entry T670I, the tested form may be a part) above, with V559D, V654A, I670T counted along it

[8] = biological target: T1, Mast/stem cell growth factor receptor Kit; assay: Inhibition of wild type cKIT in human GIST-T1 cells assessed as cell growth inhibition after 72 hrs by cell titer-glo assay; type: cell-based
Summary of the method: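 GIST-T1 cells (cKIT wt) grown in DMEM with 10% FBS and 1% penicillin/streptomycin at 37 °C, 5% CO2. Viability read by CellTiter-Glo luminescence and normalized to DMSO controls. GI50 taken from the mean of three independent measurements.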

[9] = test system: Mast/stem cell growth factor receptor Kit (Homo sapiens), P10721 [N822K]; assay: Inhibition of TEL-fused cKIT N822K mutant (unknown origin) expressed in mouse BA/F3 cells assessed as cell growth inhibition after 72 hrs by cell titer-glo assay; type: cell-based; summary of the method: as §1
Mast/stem cell growth factor receptor Kit (Homo sapiens), P10721 [N822K], sequence (P10721 whole entry N822K, the tested form may be a part): as the sequence (P10721 whole entry T670I, the tested form may be a part) above, with I670T, N822K counted along it

[10] = test system: Mast/stem cell growth factor receptor Kit (Homo sapiens), P10721 [T670I]; assay: Inhibition of […] cKIT T670I mutant in human GIST-5R cells assessed as cell growth inhibition after 72 hrs by cell titer-glo assay; type: cell-based
[11] = test system: Mast/stem cell growth factor receptor Kit (Homo sapiens), P10721 [T670I]; settings: 1 uM
[12] = test system: Mast/stem cell growth factor receptor Kit (Homo sapiens), P10721 [T670I]; settings: 1 uM; remark: listed apart in the source
[13] = test system: Mast/stem cell growth factor receptor Kit (Homo sapiens), P10721 [T670I]; settings: 1 uM; remark: listed apart in the source
[14] = test system: Mast/stem cell growth factor receptor Kit (Homo sapiens), P10721 [T670I]; settings: 1 uM; remark: listed apart in the source
[15] = test system: Mast/stem cell growth factor receptor Kit (Homo sapiens), P10721 [T670I]; settings: 1 uM; remark: listed apart in the source
[16] = test system: Mast/stem cell growth factor receptor Kit (Homo sapiens), P10721 [T670I]; settings: 1 uM; remark: listed apart in the source

T1 sequence (P10721 whole entry, the tested form may be a part): as the sequence (P10721 whole entry T670I, the tested form may be a part) above, with I670T counted along it

| SMILES | GI50 [1] [nM] | GI50 [2] [nM] | GI50 at 72 h [3] [nM] | also measured |
| --- | --- | --- | --- | --- |
| CCC(=O)NC1CCCN(c2ccc(NC(=O)Nc3cccc(Oc4ccnc5cc(OC)c(OC)cc45)c3)cc2C(F)(F)F)C1 (configuration not stated) | 280 | 920 | 1310 | – |
| COc1cc2nccc(Oc3cccc(NC(=O)Nc4ccc(N5CCC(NC(=O)C6CCOCC6)CC5)c(C(F)(F)F)c4)c3)c2cc1OC | 87 | 83 | 2900 | – |
| COc1cc2nccc(Oc3cccc(NC(=O)Nc4ccc(N5CCC(NC(=O)CN6CCCC(C)C6)CC5)c(C(F)(F)F)c4)c3)c2cc1OC (configuration not stated) | 330 | 200 | 870 | – |
| COc1cc2nccc(Oc3cccc(NC(=O)Nc4ccc(N5CCC(NC(=O)CC(C)(C)C)CC5)c(C(F)(F)F)c4)c3)c2cc1OC | 430 | 340 | > 10000 | – |
| COc1cc2nccc(Oc3cccc(NC(=O)Nc4ccc(N5CCC(NC(C)=O)CC5)c(C(F)(F)F)c4)c3)c2cc1OC | 110 | 46 | 7100 | – |
| CCCS(=O)(=O)NC1CCN(c2ccc(NC(=O)Nc3cccc(Oc4ccnc5cc(OC)c(OC)cc45)c3)cc2C(F)(F)F)CC1 | 59 | 950 | 4230 | – |
| COc1cc2nccc(Oc3cccc(NC(=O)Nc4ccc(N5CCC(NC(=O)c6cccnc6)CC5)c(C(F)(F)F)c4)c3)c2cc1OC | 20 | 321 | 7000 | – |
| CCC(=O)NC1CCN(c2ccc(NC(=O)Nc3cccc(Oc4ccnc5cc(OC)c(OC)cc45)c3)cc2)CC1 | > 10000 | > 10000 | > 10000 | – |
| COc1cc2nccc(Oc3cccc(NC(=O)Nc4ccc(N5CCC(NS(=O)(=O)C6CC6)CC5)c(C(F)(F)F)c4)c3)c2cc1OC | 140 | 63 | 1900 | – |
| CCC(=O)NC1CCN(c2ccc(NC(=O)C3(C(=O)Nc4cccc(Oc5ccnc6cc(OC)c(OC)cc56)c4)CC3)cc2C(F)(F)F)CC1 | > 10000 | > 10000 | > 10000 | – |
| CCC(=O)Nc1ccc(N2CCC(NC(=O)Nc3cccc(Oc4ccnc5cc(OC)c(OC)cc45)c3)CC2)c(C(F)(F)F)c1 | 340 | > 10000 | > 10000 | – |
| CCN(CC)CCNC(=O)c1c(C)[nH]c(/C=C2\C(=O)Nc3ccc(F)cc32)c1C [SUNITINIB] | – | 5 | 1600 | GI50 (Homo sapiens): 3 nM; GI50 [4]: 6 nM; GI50 [5]: 420 nM; GI50 [6]: 7 nM; GI50 [7]: 6 nM; GI50 [8]: 5 nM |
| COc1cc2nccc(Oc3cccc(NC(=O)Nc4ccc(N5CCC(NC(=O)C6CCN(C(=O)C7CC7)CC6)CC5)c(C(F)(F)F)c4)c3)c2cc1OC | 130 | 120 | 800 | – |
| COc1cc2nccc(Oc3cccc(NC(=O)Nc4ccc(N5CCC(CNC(=O)CCC6CCCCN6C)CC5)c(C(F)(F)F)c4)c3)c2cc1OC (configuration not stated) | 250 | 460 | 4400 | – |
| COc1cc2nccc(Oc3cccc(NC(=O)Nc4ccc(N5CCC(NC(=O)CN)CC5)c(C(F)(F)F)c4)c3)c2cc1OC | 130 | 581 | 5000 | – |
| CCC(=O)NC1CCN(c2ccc(C(=O)Nc3cccc(Oc4ccnc5cc(OC)c(OC)cc45)c3)cc2C(F)(F)F)CC1 | 400 | 2700 | > 10000 | – |

| SMILES | GI50 [1] [nM] | GI50 [2] [nM] | GI50 at 72 h [3] [nM] | also measured |
| --- | --- | --- | --- | --- |
| CCS(=O)(=O)NC1CCN(c2ccc(NC(=O)Nc3cccc(Oc4ccnc5cc(OC)c(OC)cc45)c3)cc2C(F)(F)F)CC1 | 34 | 330 | 6200 | – |
| COc1cc2nccc(Oc3cccc(NC(=O)Nc4ccc(N5CCC(NC(=O)C6CCN(C(C)=O)CC6)CC5)c(C(F)(F)F)c4)c3)c2cc1OC | 59 | 230 | 3400 | – |
| Cc1ccc(NC(=O)c2ccc(CN3CCN(C)CC3)cc2)cc1Nc1nccc(-c2cccnc2)n1 [IMATINIB] | – | 9600 | > 10000 | GI50 (Homo sapiens): 10 nM; GI50 [4]: 700 nM; GI50 [9]: 360 nM; GI50 [5]: > 10000 nM; GI50 [7]: 700 nM; GI50 [10]: 8300 nM; inhibition [11]: inactive; inhibition [12]: inactive; inhibition [13]: inactive; inhibition [14]: inactive; inhibition [15]: inactive; inhibition [16]: inactive |
| COc1cc2nccc(Oc3cccc(NC(=O)Nc4ccc(N5CCC(NC(=O)C6CCCN(C(=O)OC(C)(C)C)C6)CC5)c(C(F)(F)F)c4)c3)c2cc1OC (configuration not stated) | 130 | 170 | 510 | – |
| COc1cc2nccc(Oc3cccc(NC(=O)Nc4ccc(N5CCC(NC(=O)CN(C)C)CC5)c(C(F)(F)F)c4)c3)c2cc1OC | 38 | 53 | 2900 | – |
| CCN1CCC(C(=O)NC2CCN(c3ccc(NC(=O)Nc4cccc(Oc5ccnc6cc(OC)c(OC)cc56)c4)cc3C(F)(F)F)CC2)CC1 | 39 | 87 | 1300 | – |
| COc1cc2nccc(Oc3cccc(NC(=O)Nc4ccc(N5CCC(NC(=O)C6CCN(C)CC6)CC5)c(C(F)(F)F)c4)c3)c2cc1OC | 160 | 81 | 1700 | – |
| COc1cc2nccc(Oc3cccc(NC(=O)Nc4ccc(N5CCC(NC(=O)CN6CCCCC6)CC5)c(C(F)(F)F)c4)c3)c2cc1OC | 120 | 37 | 480 | – |
| COc1cc2nccc(Oc3cccc(NC(=O)Nc4ccc(N5CCC(NC(=O)CCN6CCCCC6)CC5)c(C(F)(F)F)c4)c3)c2cc1OC | 440 | 260 | 7600 | – |
| COc1cc2nccc(Oc3cccc(NC(=O)Nc4ccc(N5CCC(NC(=O)C6=CCCCC6)CC5)c(C(F)(F)F)c4)c3)c2cc1OC | 760 | 760 | 1100 | – |
| COc1cc2nccc(Oc3cccc(NC(=O)Nc4ccc(N5CCC(NC(=O)C6CCNC(C)C6)CC5)c(C(F)(F)F)c4)c3)c2cc1OC (configuration not stated) | 460 | 650 | 4000 | – |
| CCC(=O)NC1CCN(c2ccc(NC(=O)Nc3cccc(Oc4ccnc5cc(OC)c(OC)cc45)c3)cc2C(F)(F)F)CC1 | 120 | 71 | 1500 | – |
| COc1cc2nccc(Oc3cccc(NC(=O)Nc4ccc(N5CCC(NC(=O)CCC6CCCCN6C)CC5)c(C(F)(F)F)c4)c3)c2cc1OC (configuration not stated) | 190 | 200 | 1200 | – |
| COc1cc2nccc(Oc3cccc(NC(=O)Nc4ccc(N5CCC(NC(=O)C(C)N)CC5)c(C(F)(F)F)c4)c3)c2cc1OC (single isomer, unassigned) | 120 | 480 | 3000 | – |
| COc1cc2nccc(Oc3cccc(NC(=O)Nc4ccc(N5CCC(NC(=O)CCN6CCOCC6)CC5)c(C(F)(F)F)c4)c3)c2cc1OC | 42 | 59 | 3600 | – |
| COc1cc2nccc(Oc3cccc(NC(=O)Nc4ccc(N5CCC(NS(C)(=O)=O)CC5)c(C(F)(F)F)c4)c3)c2cc1OC | 3900 | 3800 | > 10000 | – |
